Measurements from ChEMBL document CHEMBL1938375, “Design, synthesis and biological evaluation of pyrazole derivatives as potential multi-kinase inhibitors in hepatocellular carcinoma” (Eur J Med Chem, 2012).
Active and inactive are the calls of the source. The calls are words filed in the database; no cut-off is given here.

Tests used:
[1] = tested on: SNU-449; experiment: Decrease of cyclin D1 level in human SNU449 cells at 50 uM after 72 hrs by Western blotting relative to beta-actin; type: functional
Outline: (§1)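 Western blots in SNU449 cells treated at a single intermediate level for 72 h, with DMSO as control. Blots probed cyclin D1, p21, p27 and p53. Band intensities were given as the ratio of protein to β-actin.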

[2] = tested on: SNU-449; experiment: Cell cycle arrest in human SNU449 cells assessed as accumulation at G1 phase at 50 uM after 72 hrs using […]propidium iodide staining by flow cytometric analysis; type: functional, cell-based
[3] = biological target: RAC-alpha serine/threonine-protein kinase (Homo sapiens) (UniProt P31749); experiment: Inhibition of AKT in human SNU449 cells assessed as phosphorylated MDM2 level at 50 uM after 72 hrs by Western blotting relative to beta-actin; details: SNU-449
Chain of RAC-alpha serine/threonine-protein kinase (Homo sapiens) (P31749 whole entry): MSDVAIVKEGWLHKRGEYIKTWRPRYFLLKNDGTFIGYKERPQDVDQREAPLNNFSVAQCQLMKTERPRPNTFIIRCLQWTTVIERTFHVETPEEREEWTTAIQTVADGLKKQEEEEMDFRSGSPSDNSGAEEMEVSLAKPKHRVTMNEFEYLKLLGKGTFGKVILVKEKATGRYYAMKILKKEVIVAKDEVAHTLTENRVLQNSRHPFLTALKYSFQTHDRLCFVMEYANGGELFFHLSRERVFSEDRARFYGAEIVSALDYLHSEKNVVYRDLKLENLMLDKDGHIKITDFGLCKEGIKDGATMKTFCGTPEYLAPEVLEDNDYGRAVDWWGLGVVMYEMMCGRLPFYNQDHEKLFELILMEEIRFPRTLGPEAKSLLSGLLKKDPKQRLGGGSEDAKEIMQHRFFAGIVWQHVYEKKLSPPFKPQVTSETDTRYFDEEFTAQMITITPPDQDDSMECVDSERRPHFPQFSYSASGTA

[4] = tested on: SNU-449; experiment: Cytotoxicity against human SNU449 cells after 48 hrs; type: functional, cell-based; details: SNU-449, 48 h
Outline: (§2)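 Trypan blue exclusion counts on SNU449 cells grown in RPMI 1640 with 10% FBS and antibiotics. Compounds came from 10 mM DMSO stocks, diluted and tested at 50, 100 and 150 for 48 and 72 h in triplicate, with DMSO as control. Viable cells were counted in a Burker chamber. IC50 was derived from percentage viable cells relative to control.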

[5] = tested on: SNU-449; experiment: Up-regulation of p53 expression in human SNU449 cells at 50 uM after 72 hrs by Western blotting relative to beta-actin; type: functional; outline: as §1
[6] = tested on: SNU-449; experiment: Cytotoxicity against human SNU449 cells at 50 uM after 72 hrs; type: functional, cell-based; outline: as §2
[7] = biological target: RAC-alpha serine/threonine-protein kinase (Homo sapiens) (UniProt P31749); experiment: Inhibition of AKT in human SNU449 cells assessed as phosphorylated GSK3-beta level at 50 uM after 72 hrs by Western blotting relative to beta-actin; type: cell-based; details: SNU-449
Outline: (§3)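 Western blots in SNU449 cells treated at a single intermediate level for 48 and 72 h, with DMSO as control. Blots probed P-ERK1/2, P-GSK-3β (Ser-9) and P-RpS6. Band intensities were given as the ratio of phosphoprotein to β-actin.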

[8] = biological target: RAC-alpha serine/threonine-protein kinase (Homo sapiens) (UniProt P31749); experiment: Inhibition of AKT in human SNU449 cells assessed as phosphorylated GSK3-beta level at 50 uM after 48 hrs by Western blotting relative to beta-actin; type: cell-based; details: SNU-449; outline: as §3
[9] = tested on: SNU-449; experiment: Cell cycle arrest in human SNU449 cells assessed as decrease in S phase at 100 uM after 48 to 72 hrs using […]propidium iodide staining by flow cytometric analysis
[10] = biological target: RAC-alpha serine/threonine-protein kinase (Homo sapiens) (UniProt P31749); experiment: Inhibition of AKT phosphorylation in human SNU449 cells at 100 uM after 72 hrs by Western blotting relative to beta-actin; type: cell-based; details: SNU-449
Outline: (§4)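 Western blot for P-AKT in SNU449 cells treated at 25, 50 and 100 for 48 h and 72 h, with DMSO-treated cells as control. Bands were quantified as the P-AKT to β-actin ratio.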

[11] = tested on: SNU-449; experiment: Up-regulation of p21 expression in human SNU449 cells at 50 uM after 72 hrs by Western blotting relative to beta-actin; type: functional; outline: as §1
[12] = biological target: RAC-alpha serine/threonine-protein kinase (Homo sapiens) (UniProt P31749); experiment: Inhibition of AKT phosphorylation in human SNU449 cells at 100 uM after 48 hrs by Western blotting relative to beta-actin; type: cell-based; details: SNU-449; outline: as §4
[13] = tested on: SNU-449; experiment: Induction of apoptosis in human SNU449 cells at 50 to 100 uM after 72 hrs using annexin V/propidium iodide staining by flow cytometric analysis; type: functional, cell-based
Outline: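 SNU449 cells were treated at two compound levels for 72 h, with DMSO as control. Apoptosis was detected by Annexin V/propidium iodide staining and flow cytometry, following the kit instructions. Values are averages ± SD.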

[14] = biological target: RAC-alpha serine/threonine-protein kinase (Homo sapiens) (UniProt P31749); experiment: Inhibition of AKT in human SNU449 cells assessed as phosphorylated […] level at 50 uM after 72 hrs by Western blotting relative to beta-actin; type: cell-based; details: SNU-449
[15] = tested on: SNU-449; experiment: Cell cycle arrest in human SNU449 cells assessed as accumulation at G1 phase at 100 uM after 48 to 72 hrs using […]propidium iodide staining by flow cytometric analysis; type: functional, cell-based
[16] = biological target: RAC-alpha serine/threonine-protein kinase (Homo sapiens) (UniProt P31749); experiment: Inhibition of AKT in human SNU449 cells assessed as total MDM2 protein level at 50 uM after 72 hrs by Western blotting relative to beta-actin; details: SNU-449
[17] = tested on: SNU-449; experiment: Cytotoxicity against human SNU449 cells after 72 hrs; type: functional, cell-based; details: SNU-449, 72 h; outline: as §2
[18] = biological target: RAC-alpha serine/threonine-protein kinase (Homo sapiens) (UniProt P31749); experiment: Inhibition of AKT in human SNU449 cells assessed as phosphorylated ERK1/2 level at 50 uM after 72 hrs by Western blotting relative to beta-actin; type: cell-based; details: SNU-449; outline: as §3
[19] = biological target: RAC-alpha serine/threonine-protein kinase (Homo sapiens) (UniProt P31749); experiment: Inhibition of AKT in human SNU449 cells assessed as phosphorylated RpS6 level at 50 uM after 72 hrs by Western blotting relative to beta-actin; type: cell-based; details: SNU-449; outline: as §3
[20] = biological target: RAC-alpha serine/threonine-protein kinase (Homo sapiens) (UniProt P31749); experiment: Inhibition of AKT phosphorylation in human SNU449 cells at 50 uM after 48 hrs by Western blotting relative to beta-actin; type: cell-based; details: SNU-449; outline: as §4
[21] = tested on: SNU-449; experiment: Cytotoxicity against human SNU449 cells at 50 uM after 48 hrs; type: functional, cell-based; outline: as §2
[22] = biological target: RAC-alpha serine/threonine-protein kinase (Homo sapiens) (UniProt P31749); experiment: Inhibition of AKT in human SNU449 cells assessed as phosphorylated RpS6 level at 50 uM after 48 hrs by Western blotting relative to beta-actin; type: cell-based; details: SNU-449; outline: as §3
[23] = biological target: RAC-alpha serine/threonine-protein kinase (Homo sapiens) (UniProt P31749); experiment: Inhibition of AKT in human SNU449 cells assessed as beta-catenin level at 50 uM after 48 hrs by Western blotting relative to beta-actin; details: SNU-449
[24] = biological target: RAC-alpha serine/threonine-protein kinase (Homo sapiens) (UniProt P31749); experiment: Inhibition of AKT phosphorylation in human SNU449 cells at 25 uM after 72 hrs by Western blotting relative to beta-actin; type: cell-based; details: SNU-449; outline: as §4
[25] = biological target: RAC-alpha serine/threonine-protein kinase (Homo sapiens) (UniProt P31749); experiment: Inhibition of AKT phosphorylation in human SNU449 cells at 50 uM after 72 hrs by Western blotting relative to beta-actin; type: cell-based; details: SNU-449; outline: as §4
[26] = biological target: RAC-alpha serine/threonine-protein kinase (Homo sapiens) (UniProt P31749); experiment: Inhibition of AKT phosphorylation in human SNU449 cells at 25 uM after 48 hrs by Western blotting relative to beta-actin; type: cell-based; details: SNU-449; outline: as §4
[27] = tested on: SNU-449; experiment: Effect on p27 expression in human SNU449 cells at 50 uM after 72 hrs by Western blotting relative to beta-actin; type: functional; outline: as §1
[28] = biological target: RAC-alpha serine/threonine-protein kinase (Homo sapiens) (UniProt P31749); experiment: Inhibition of AKT in human SNU449 cells assessed as phosphorylated ERK1/2 level at 50 uM after 48 hrs by Western blotting relative to beta-actin; type: cell-based; details: SNU-449; outline: as §3
[29] = tested on: SNU-449; experiment: Cell cycle arrest in human SNU449 cells assessed as accumulation at G1 phase at 25 uM after 48 to 72 hrs using […]propidium iodide staining by flow cytometric analysis; type: functional, cell-based

Ratio [3] | Ratio [7] | Ratio [8] | Ratio [10] | Ratio [12] | Ratio [14] | Ratio [16] | Ratio [18] | Ratio [19] | Ratio [20] | Compound | Ratio [1] | IC50 [4] [µM] | Ratio [5] | Activity [6] | Activity [9] | Ratio [11] | Activity [13] | Activity [15] | IC50 [17] [µM] | Activity [21] | other results
0.65 | 0.6 | 0.48 | 0.64 | 0.39 | 0.46 | 1.4 | 0.91 | 0.49 | 0.58 | Cc1cccc(NC(=O)c2cc(C(=O)Nc3ccc(N)cc3)n(-c3ccc(N)cc3)n2)c1C | 0.67 | 150 | 1.3 | Active | Active | 4.6 | Active | Active | 50 | Active | Activity [2]: Active; Ratio [22]: 0.64; Ratio [23]: 0.41; Ratio [24]: 1.9; Ratio [25]: 0.53; Ratio [26]: 1.1; Ratio [27]: 1.2; Ratio [28]: 2
0.4 | 0.93 | 0.18 | 0.5 | 0.07 | 0.75 | 1.3 | 1.1 | 0.29 | 0.26 | Cc1cccc(-c2cc(C(=O)Nc3ccc(N)cc3)n(-c3ccc(N)cc3)n2)c1C | 0.39 | < 100 | 1.4 | Active | Active | 4.6 | Active | Active | < 50 | Active | Activity [29]: Active; Ratio [22]: 0.5; Ratio [23]: 0.57; Ratio [24]: 2.2; Ratio [25]: 0.32; Ratio [26]: 1.2; Ratio [27]: 0.95; Ratio [28]: 1.5
